The results in this text go back to ChEMBL document CHEMBL1128745 (J Med Chem, 1995).

Structures are written as SMILES. pIC50: −log10 of the molar value. Some results are limits rather than exact numbers.

Experiment [1] has as its target T1, Type-2 angiotensin II receptor (Rattus norvegicus, UniProt P35351).
T1 sequence (P35351 whole entry): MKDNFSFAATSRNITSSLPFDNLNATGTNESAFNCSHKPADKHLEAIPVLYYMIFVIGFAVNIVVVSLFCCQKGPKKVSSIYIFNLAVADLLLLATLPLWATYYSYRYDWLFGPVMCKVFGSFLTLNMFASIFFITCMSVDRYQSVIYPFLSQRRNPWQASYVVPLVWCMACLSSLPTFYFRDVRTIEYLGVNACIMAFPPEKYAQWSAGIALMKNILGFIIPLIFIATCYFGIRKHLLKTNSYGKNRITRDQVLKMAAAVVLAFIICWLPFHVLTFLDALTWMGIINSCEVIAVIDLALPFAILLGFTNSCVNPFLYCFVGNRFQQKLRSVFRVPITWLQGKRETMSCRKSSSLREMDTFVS
The experiment can be described thus: Inhibition of [125I]-[Sar1,Ile8]Ang II binding at rat angiotensin II (type 2) receptor. The method in brief:
(§1)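 AT2 binding uses rat isolated adrenal membrane homogenates with 10^-6 M losartan present. [125I][Sar1,Ile8]Ang II is the radioligand, and IC50 is 50% displacement of total specifically bound label. Duplicate determinations include DuP 753 and saralasin as internal standards. Intraassay variability 5%, interassay 20%.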

Experiment [2] has as its target T2, Angiotensin II receptor (AT-1) type-1 (Rattus norvegicus, UniProt P29089+P25095).
T2 sequence (P29089 whole entry): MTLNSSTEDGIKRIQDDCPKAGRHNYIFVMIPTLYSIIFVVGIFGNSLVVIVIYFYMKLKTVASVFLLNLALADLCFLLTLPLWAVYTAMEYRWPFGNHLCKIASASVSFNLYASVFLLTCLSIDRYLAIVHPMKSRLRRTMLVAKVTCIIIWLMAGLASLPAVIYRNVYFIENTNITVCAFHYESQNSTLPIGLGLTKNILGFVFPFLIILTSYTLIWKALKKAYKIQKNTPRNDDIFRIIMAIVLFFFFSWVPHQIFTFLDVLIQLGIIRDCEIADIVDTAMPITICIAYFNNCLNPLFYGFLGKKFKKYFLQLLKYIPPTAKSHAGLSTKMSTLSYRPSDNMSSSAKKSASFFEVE
T2 sequence (P25095 whole entry): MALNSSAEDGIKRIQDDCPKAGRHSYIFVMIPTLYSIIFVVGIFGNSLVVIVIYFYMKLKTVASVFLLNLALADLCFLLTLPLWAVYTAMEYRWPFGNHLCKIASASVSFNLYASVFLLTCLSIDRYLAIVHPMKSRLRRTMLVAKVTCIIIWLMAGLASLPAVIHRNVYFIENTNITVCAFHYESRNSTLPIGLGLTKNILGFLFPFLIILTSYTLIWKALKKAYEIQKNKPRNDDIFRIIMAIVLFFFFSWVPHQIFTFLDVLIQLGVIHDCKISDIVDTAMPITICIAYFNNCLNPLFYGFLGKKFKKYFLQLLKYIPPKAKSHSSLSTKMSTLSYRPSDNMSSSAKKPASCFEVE
Kind of experiment: Inhibition of [125I]-[Sar1,Ile8]Ang II binding at rat angiotensin II (type 1) receptor. The format is protein assay. An outline of the steps: (§2)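 Rat isolated adrenal membrane homogenates with 10^-6 M PD123177 present to isolate the AT1 site. Radioligand is [125I][Sar1,Ile8]Ang II. IC50 is the concentration giving 50% displacement of total specifically bound radioligand. Run in duplicate against DuP 753 and saralasin as internal standards. Intraassay variability 5%, interassay 20%.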

Experiment [3] has as its target T3, Angiotensin II receptor (Rattus norvegicus) (UniProt P29089+P25095+P35351). Kind of experiment: Ratio of IC50 at Angiotensin II type 1 and angiotensin II type 2 receptors. The format is protein assay. An outline of the steps:
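AT2 IC50 divided by AT1 IC50. Both come from [125I][Sar1,Ile8]Ang II displacement on rat adrenal membrane homogenates, with 10^-6 M losartan (AT2) or 10^-6 M PD123177 (AT1) present. Each was run in duplicate.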

In a further experiment the test system is Rattus norvegicus. Kind of experiment: Effective dose to lower blood pressure by 30 mmHg in renal hypertensive rats on peroral administration. The format is functional. As to conditions: po. An outline of the steps: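 Conscious renal artery-ligated hypertensive rats were dosed orally; vehicle was 0.05 mg/mL Na2CO3 in 0.5% methocel. Mean arterial pressure was monitored, n=6-9 per group. ED30 is the dose that lowers blood pressure by 30 mmHg.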

Experiment [4] deals with T1, Type-2 angiotensin II receptor. Kind of experiment: Inhibitory concentration against Angiotensin II receptor type 2 with [125I]-[Sar1,Ile8]Ang II. The method in brief:
as §1

The target of experiment [5] is T2, Angiotensin II receptor (AT-1) type-1. The experiment can be described thus: Inhibitory concentration against Angiotensin II receptor type 1 with [125I]-[Sar1,Ile8]Ang II. The experiment is classed as protein assay. The method in brief:
as §2

The target of experiment [6] is T3, Angiotensin II receptor (Rattus norvegicus). The experiment can be described thus: Relative inhibition of angiotensin II receptor types 1 and 2. The experiment is classed as protein assay.
For experiment [7] the target is unchanged. Kind of experiment: Relative inhibition of angiotensin II type 2 and angiotension II type 1 receptors in modified assay. The format is protein assay. An outline of the steps: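 Rat adrenal membrane homogenates with [125I][Sar1,Ile8]Ang II as radioligand. AT1 sites were measured with 10^-6 M PD123177 present and AT2 sites with 10^-6 M losartan present. IC50 is the concentration giving 50% displacement of specifically bound radioligand, run in duplicate against DuP 753 and saralasin standards. Intra-assay variability was 5% and inter-assay 20%. The value is the AT2 IC50 divided by the AT1 IC50.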

The term pIC50 denotes −log10 of the IC50, conventionally taken in molar units. The term IC50 denotes the concentration needed to halve the response being measured. Low values mean higher potency, high ones lower potency. In turn, `CCCc1nc(CC)c(C(=O)CCN(C(C)=O)c2cccnc2)n1Cc1ccc(-c2ccccc2S(=O)(=O)NC(=O)OCCC(C)C)cc1F` gave a pIC50 in experiment [1] of 8.52. Also, the IC50 in experiment [2] is 400 pM. In addition, the IC50 ratio in experiment [3] is 7.5.
`CCCc1nc(CC)c(C(=O)CCN(C(=O)c2cccnc2)c2cccnc2)n1Cc1ccc(-c2ccccc2S(=O)(=O)NC(=O)OCCC(C)C)cc1F` gave a pIC50 in experiment [1] of 9.66. Moreover, the IC50 in experiment [2] was 500 pM. For the same compound, in the experiment with Rattus norvegicus, the ED30 came out at 0.26 mg/kg. The IC50 ratio in experiment [3] turned out to be 0.44.
Take `CCCc1nc(CC)c(C(=O)OC)n1Cc1ccc(-c2ccccc2S(=O)(=O)NC(=O)OCCC(C)C)cc1F`: the pIC50 in experiment [4] is 7.40; in experiment [1], 8.52; in experiment [2] it was 9.00. The IC50 in experiment [5] worked out at 100 pM. Also, in experiment [6], the IC50 ratio stood at 3.
With `CCCc1nc(CC)c(C(=O)CCN(C(=O)c2cccnc2)c2ccccn2)n1Cc1ccc(-c2ccccc2S(=O)(=O)NC(=O)OCCC(C)C)cc1F`, in experiment [1], the pIC50 was 9.80. In experiment [2], this compound returned an IC50 of 520 pM. The ED30 with Rattus norvegicus was 0.9 mg/kg. Also, the IC50 ratio in experiment [3] was 0.31.
As to `CCCc1nc(CC)c(C(=O)CCN(C(=O)C(C)C)c2cccnc2)n1Cc1ccc(-c2ccccc2S(=O)(=O)NC(=O)OCCC(C)C)cc1F`, the pIC50 in experiment [1] was 9.00. The compound also displayed an IC50 in experiment [2] of 300 pM. Further, in experiment [3], the IC50 ratio is 3.3.
On to `CCCc1nc(CC)c(C(=O)CCN(C(=O)CC)c2cccnc2)n1Cc1ccc(-c2ccccc2S(=O)(=O)NC(=O)OCCC(C)C)cc1F`, for which the pIC50 in experiment [1] was 9.31. The compound further had an IC50 in experiment [2] of 450 pM. Further, in the experiment with Rattus norvegicus, the ED30 turned out to be 0.26 mg/kg. Further, in experiment [3], the IC50 ratio is 1.09.
With `CCCCOC(=O)NS(=O)(=O)c1ccccc1-c1ccc(Cn2c(CCC)nc(CC)c2C(C)=O)c(F)c1`, the pIC50 was 8.00 in experiment [4], 9.00 in experiment [1] and 9.00 in experiment [2]. The compound further gave an IC50 in experiment [5] of 90 pM. The figures for the IC50 ratio in experiment [7] and in experiment [3] were 111 and 1, respectively.
As to `CCCCOC(=O)NS(=O)(=O)c1ccccc1-c1ccc(Cn2c(CCC)nc(CC)c2C(=O)OC)c(Cl)c1`, the pIC50 in experiment [4] is 7.43; in experiment [2], 8.52. Also, the IC50 in experiment [5] amounted to 160 pM. Further, the IC50 ratio was 231 in experiment [3] and 2.3 in experiment [6].
In experiment [1], `CCCc1nc(CC)c(C(=O)CCN(C(=O)c2ccccc2)c2ccccc2)n1Cc1ccc(-c2ccccc2S(=O)(=O)NC(=O)OCCC(C)C)cc1F` showed a pIC50 of 10.22. This compound had an IC50 in experiment [2] of 100 pM.
On to `CCCCOC(=O)NS(=O)(=O)c1ccccc1-c1ccc(Cn2c(CCC)nc(CC)c2C(=O)CCN(CCCC)C(=O)c2ccccc2)c(F)c1`, for which the pIC50 in experiment [1] is 8.00. This compound also yielded an IC50 in experiment [2] of 300 pM. In addition, the IC50 ratio in experiment [3] amounted to 33.
`CCCC(=O)N(CCC(=O)c1c(CC)nc(CCC)n1Cc1ccc(-c2ccccc2S(=O)(=O)NC(=O)OCCC(C)C)cc1F)c1cccnc1` had a pIC50 in experiment [1] of 9.60. The IC50 in experiment [2] is 320 pM. The ED30 in the experiment on Rattus norvegicus is 0.27 mg/kg. Also, in experiment [3], the IC50 ratio was 0.78.
As to `CCCCOC(=O)NS(=O)(=O)c1ccccc1-c1ccc(Cn2c(CCC)nc(CC)c2C(=O)CCN(C(=O)c2ccccc2)c2ccccc2)c(F)c1`, the pIC50 in experiment [1] was 9.74. The compound further showed an IC50 in experiment [2] of 250 pM. In the experiment on Rattus norvegicus, this compound registered an ED30 of 1.57 mg/kg. Moreover, the IC50 ratio in experiment [3] is 0.7.
On the same counts, the results for `CCCCOC(=O)NS(=O)(=O)c1ccccc1-c1ccc(Cn2c(CCC)nc(CC)c2C(=O)CCN(C(=O)CCC)c2ccccc2)c(F)c1` are 9.82, 200 pM, 1.5 mg/kg and 0.75.
On the same counts, the results for `CCCc1nc(CC)c(C(=O)CCN(C(=O)c2ccncc2)c2cccnc2)n1Cc1ccc(-c2ccccc2S(=O)(=O)NC(=O)OCCC(C)C)cc1F` are 9.00, 700 pM, 0.4 mg/kg and 1.4.
For `CCCc1nc(CC)c(C(=O)CCN(C(=O)c2ccncc2)c2ccccc2)n1Cc1ccc(-c2ccccc2S(=O)(=O)NC(=O)OCCC(C)C)cc1F` the same measures were 10.00, 400 pM, less than 3 mg/kg and 0.25.
`CCCC(=O)N(CCC(=O)c1c(CC)nc(CCC)n1Cc1ccc(-c2ccccc2S(=O)(=O)NC(=O)OCCC(C)C)cc1)c1cccnc1` had a pIC50 in experiment [1] of 9.00. This compound also displayed an IC50 in experiment [2] of 400 pM. Also, the IC50 ratio in experiment [3] came out at 2.5.
`CCCc1nc(CC)c(C(=O)CCN(C(=O)c2cccnc2)c2cccnc2)n1Cc1ccc(-c2ccccc2S(=O)(=O)NC(=O)OCCC(C)C)cc1` gave a pIC50 in experiment [1] of 9.00. The same compound came in with an IC50 in experiment [2] of 300 pM. Besides, the IC50 ratio in experiment [3] is 3.3.
